TRPC4 inh: inhibitors of mouse TRPC4 channel, primary screen, Fluo4 calcium, HEK293 TRPC4beta/mu-opioid cells; Short transient receptor potential channel 4 (Mus musculus), Q9QUQ5; 300,000 compounds, 0.39% hits; DAMGO-evoked Fluo4 calcium flux; active compounds read low; B-score at 10 µM; AID 2247, 2010;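 active means B-score over 3 SD under the library average, no early fluorescence shift, positive overall ratio signal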
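Material: HEK293 cells with stable TRPC4beta plus mu-opioid receptor expression / Probe or stimulus: DAMGO in two steps, submaximal then maximal / Compound: single concentration per test compound / Technique: kinetic Fluo4 fluorescence imaging of calcium influx / Read-out: per-well B score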
TRPC6 inh: mouse TRPC6 channel inhibitors, primary screen, cell-based, HEK293, membrane potential dye; Short transient receptor potential channel 6 (Mus musculus), Q61143; ACh-evoked depolarization; active compounds read low; B-score at 10 µM; 310,000 compounds, 1.1% hits;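 active means B-score under library mean minus 3 SD, initial fluorescence not abnormally high, positive integrated signal ratio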;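 further: B-score derived from integrated fluorescence ratio over the kinetic read; more negative B-score means stronger inhibition of depolarization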
Target sequence (Q61143 whole entry, looked up): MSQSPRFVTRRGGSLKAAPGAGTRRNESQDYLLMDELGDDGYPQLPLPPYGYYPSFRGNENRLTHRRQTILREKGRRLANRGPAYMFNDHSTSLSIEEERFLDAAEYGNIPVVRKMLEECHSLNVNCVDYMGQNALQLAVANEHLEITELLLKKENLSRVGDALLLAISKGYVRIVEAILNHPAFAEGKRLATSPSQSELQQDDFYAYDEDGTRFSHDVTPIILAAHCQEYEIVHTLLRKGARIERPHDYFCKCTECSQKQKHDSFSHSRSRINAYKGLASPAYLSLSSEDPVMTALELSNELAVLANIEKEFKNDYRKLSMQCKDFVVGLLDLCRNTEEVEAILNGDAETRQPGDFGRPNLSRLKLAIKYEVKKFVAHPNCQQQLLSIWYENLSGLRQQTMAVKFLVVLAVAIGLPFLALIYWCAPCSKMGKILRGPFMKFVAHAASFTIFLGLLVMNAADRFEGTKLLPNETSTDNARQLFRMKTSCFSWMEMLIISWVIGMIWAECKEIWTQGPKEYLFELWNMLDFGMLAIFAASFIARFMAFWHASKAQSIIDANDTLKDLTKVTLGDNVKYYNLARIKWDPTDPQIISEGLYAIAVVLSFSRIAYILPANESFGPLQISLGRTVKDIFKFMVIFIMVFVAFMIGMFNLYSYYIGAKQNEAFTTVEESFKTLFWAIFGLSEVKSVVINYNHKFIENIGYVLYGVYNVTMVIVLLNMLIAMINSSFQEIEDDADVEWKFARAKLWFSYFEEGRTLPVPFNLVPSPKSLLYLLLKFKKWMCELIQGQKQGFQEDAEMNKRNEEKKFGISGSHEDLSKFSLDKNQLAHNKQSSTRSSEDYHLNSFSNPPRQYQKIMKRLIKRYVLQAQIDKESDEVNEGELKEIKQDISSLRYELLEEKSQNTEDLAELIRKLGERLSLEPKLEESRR
TRPC4 PAM: positive allosteric modulators of TRPC4, primary screen, cell-based, mouse TRPC4beta, HEK293 mu-opioid, Fluo-4 calcium; B-score at 10 µM; Short transient receptor potential channel 4 (Mus musculus), Q9QUQ5; DAMGO EC20, Fluo-4 Ca2+ flux; active compounds read high; 310,000 compounds, 0.42% hits; AID 2227, 2009;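 active means B-score of calcium response area above 5 SD of library B-scores, with initial fluorescence ratio within 5 SD of library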
TRPC6 act: mouse TRPC6 channel activators, primary screen, cell-based, HEK293, membrane potential dye; B-score at 10 µM; AID 2550, 2010; HEK293-TRPC6 membrane potential dye fluorescence; active compounds read high; 310,000 compounds, 0.13% hits; Short transient receptor potential channel 6 (Mus musculus), Q61143;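 active means B-score of the integrated fluorescence ratio above library mean plus 3 SD, and starting fluorescence ratio within library mean plus 5 SD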;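 further: higher score means more depolarization so channel activation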
TRPC4 agonist: activators of mouse TRPC4 channel, primary screen, Fluo4 calcium, HEK293 TRPC4beta/mu-opioid cells | 310,000 compounds, 0.49% hits | B-score at 10 µM | Fluo4 calcium fluorescence; active compounds read high | Short transient receptor potential channel 4 (Mus musculus), Q9QUQ5;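 active means B-score above 5 SD of library B-scores, and initial fluorescence ratio not above library mean plus 5 SD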;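 further: positive B-score marks a calcium rise read as TRPC4 activation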
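Assay system: HEK293 stable line with TRPC4beta plus mu-opioid receptor; schedule: 45 min room-temperature Fluo4 loading, 110 s read; technique: kinetic Fluo4 calcium fluorescence; evaluation: integrated baseline-normalised fluorescence ratio, converted to per-well B score; controls: buffer (low) and maximal DAMGO (high)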
TRPC4 spec 2: mouse TRPC4 off-target activity of TRPC6 inhibitors, second screen. shares compounds with TRPC6 inh. HEK293 TRPC4/MOR, membrane potential dye fluorescence; channel activated by saturating DAMGO dose. inhibition, % at 10 µM. 920 compounds, 42% hits. AID 2776;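 active means compounds whose fluorescence signal differed from control wells by over 3 SD, either direction, in both duplicate plates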
TRPC4 spec: mouse TRPC4 modulation by TRPC6 hits, confirmation, selectivity assay for TRPC6 inhibitor project, cell-based, HEK293 TRPC4/mu-opioid, membrane potential dye | shares compounds with TRPC6 inh | membrane potential fluorescence | activity change, negative = inhibition, % at 10 µM | 920 compounds, 61% hits | AID 2777, 2010;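 active means rise or fall in signal beyond 3 SD of buffer-only wells in both replicate plates, either sign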;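 further: integrated kinetic ratio of fluorescence range over baseline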
HEK293 MPD ctr 2-1: nonspecific membrane potential effects, parental HEK293, confirmation, counter-screen for TRPC6 inhibitor project, cell-based, second counter screen; shares compounds with TRPC6 inh; parental HEK293 membrane potential dye fluorescence; maximal acetylcholine challenge after compound addition; signal change vs control, % at 10 µM; 920 compounds, 31% hits;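 active means membrane potential signal moving either way by over 3 SD of the maximum-effect control, in both duplicate plates, meaning non-specific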
HEK293 MPD ctr-1: membrane potential modulation in parental HEK293, confirmation, counter-screen for TRPC6 inhibitor project, cell-based | parental HEK293 membrane potential dye fluorescence | 920 compounds, 60% hits | membrane potential signal change, % at 10 µM | shares compounds with TRPC6 inh;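 active means membrane potential signal shifting up or down by more than 3 SD of buffer-only wells, on both duplicate plates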
HEK293 MPD ctr-2: parental HEK293 membrane potential modulation, confirmation, counter-screen for TRPC6 modulator project, cell-based. shares compounds with TRPC6 inh. membrane potential dye fluorescence. 2,400 compounds, 51% hits. membrane potential signal change, % at 10 µM;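 active means membrane potential signal moves up or down beyond 5 SD from buffer-only wells, on both duplicate plates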
HEK293 MPD ctr 2-2: second counter-screen for TRPC6 modulators: effect in parental HEK293 cells; shares compounds with TRPC6 inh; membrane potential dye fluorescence; after compound, maximal acetylcholine stimulation; inhibition, % at 10 µM; 2,400 compounds, 14% hits;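 active means membrane potential signal drops by more than 5 SD from the mean control signal, in both duplicate plates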
TRPC4 ctr mod: TRPC4 modulation by TRPC6 hit compounds, confirmation, selectivity assay for TRPC6 modulator project, cell-based, HEK293 TRPC4/mu-opioid, membrane potential dye, mouse. shares compounds with TRPC6 inh. membrane potential fluorescence. percent change from control (negative = decrease, positive = increase), % at 10 µM. 2,400 compounds, 69% hits;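 active means membrane potential signal moved up or down beyond 5 SD of buffer control wells, in both duplicate plates, actives on both sides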
TRPC4/MOR inh 2: second check of whether TRPC6 modulators also affect mouse TRPC4. 2,400 compounds, 55% hits. shares compounds with TRPC6 inh. inhibition, % at 10 µM. HEK293 TRPC4/mu-opioid, membrane potential dye fluorescence; stimulated with maximal-effect DAMGO;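 active means drop in membrane potential signal beyond 5 SD of the control wells in both duplicate plates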;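 further: TRPC4 counter screen for TRPC6 hits run under conditions tuned for TRPC6 not TRPC4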
TRPC6 inh conf: mouse TRPC6 channel inhibitors, confirmation, HEK293 cells, membrane potential dye, duplicate. shares compounds with TRPC6 inh. ACh-evoked depolarization. inhibition, % at 10 µM. 3,300 compounds, 43% hits. AID 488960, 2010;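 active means fluorescence ratio falls more than 5 SD below the full-stimulation control mean, in both duplicate runs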;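 further: integrated fluorescence ratio of peak minus minimum over baseline after agonist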
TRPC6 act confirm: mouse TRPC6 channel activators, confirmation, HEK293 cells, membrane potential dye, duplicate; shares compounds with TRPC6 inh; HEK293-TRPC6 membrane potential dye fluorescence, FDSS; activation, % at 10 µM; 2,800 compounds, 11% hits; AID 488961, 2010;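 active means ratio signal rise beyond 5 SD above unstimulated control wells' mean, seen in both duplicate runs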
Large screens that a line does not name were inactive (follow-up assays come after a bar, where shown). The list is not random: actives were taken first. Their share in the collection is about 2.3%.

COC(=O)[C@@H](NC(=O)N1CCN(c2cccc(C(F)(F)F)c2)CC1)C(C)C	TRPC6 inh -6.36 | HEK293 MPD ctr-2 inactive | HEK293 MPD ctr 2-2 inactive | TRPC4 ctr mod inactive | TRPC4/MOR inh 2 inactive | TRPC6 inh conf inactive | TRPC6 act confirm inactive
O=C(COC(=O)c1c[nH]c(=O)[nH]c1=O)Nc1ccccc1Br	none
COc1cccc(CNc2nc3ccccc3n2CCN2CCCCC2)c1	TRPC6 inh -6.1 | HEK293 MPD ctr-2 inactive | HEK293 MPD ctr 2-2 inactive | TRPC4 ctr mod inactive | TRPC4/MOR inh 2 56% | TRPC6 inh conf 35% | TRPC6 act confirm inactive
COc1ccccc1Nc1nc(N)nc(CN2CCC(C)CC2)n1	none
CC(C)NC(=S)N1CCN(c2ncccn2)CC1	TRPC6 inh -5.4 | HEK293 MPD ctr-2 inactive | HEK293 MPD ctr 2-2 inactive | TRPC4 ctr mod 17% | TRPC4/MOR inh 2 inactive | TRPC6 inh conf inactive | TRPC6 act confirm inactive
CCCOc1ccc(C(=O)CCN2CCCCC2)cc1	TRPC6 inh -5.4 | HEK293 MPD ctr-2 150% | HEK293 MPD ctr 2-2 inactive | TRPC4 ctr mod 24% | TRPC4/MOR inh 2 inactive | TRPC6 inh conf inactive
O=C(OCC(=O)N1CCN(C(=O)c2ccco2)CC1)c1ccccc1NCCO	none
C[n+]1cccc(/C=N/Nc2nc(Cl)c(C#N)c(Cl)c2Cl)c1	TRPC6 inh -6.24 | HEK293 MPD ctr-2 inactive | HEK293 MPD ctr 2-2 79.5% | TRPC4 ctr mod -13.5% | TRPC4/MOR inh 2 inactive | TRPC6 inh conf inactive | TRPC6 act confirm inactive
